KCNK3 inh – human KCNK3 channel inhibitors, primary screen, CHO cells, FluxOR thallium flux, B-score. 0.84% of 340,000 active. B-score at 10 µM. AID 602410, 2012. FluxOR fluorescence; stronger effect = lower value. Potassium channel subfamily K member 3 (Homo sapiens), O14649;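 active = B-score under library mean minus 4 SD, starting fluorescence ratio at most library mean plus 5 SD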;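 note: more negative B-score means stronger inhibition of thallium flux through KCNK3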
Target sequence (O14649 whole entry, looked up): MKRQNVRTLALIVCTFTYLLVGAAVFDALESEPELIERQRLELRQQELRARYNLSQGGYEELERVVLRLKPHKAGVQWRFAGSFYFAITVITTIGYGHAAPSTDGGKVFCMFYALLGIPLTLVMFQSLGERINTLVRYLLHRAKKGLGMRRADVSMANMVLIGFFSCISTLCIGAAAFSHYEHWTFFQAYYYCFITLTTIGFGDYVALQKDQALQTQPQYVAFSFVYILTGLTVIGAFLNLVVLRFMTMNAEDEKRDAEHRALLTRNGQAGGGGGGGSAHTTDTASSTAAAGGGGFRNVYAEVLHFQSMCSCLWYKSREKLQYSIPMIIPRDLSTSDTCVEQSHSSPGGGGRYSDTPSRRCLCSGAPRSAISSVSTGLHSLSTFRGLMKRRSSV
hERG protect – hERG rescue from dofetilide block, primary screen, cell-based, CHO-hERG, FluxOR thallium flux, dofetilide IC70. activation (rescue from dofetilide block), less the hit threshold, % at 10 µM. Voltage-gated inwardly rectifying potassium channel KCNH2 (Homo sapiens), Q12809. 0.51% of 310,000 active. dofetilide IC70 present;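 active = activation above the mean of controls blocked by dofetilide plus 5 SD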;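 note: thallium influx through hERG after potassium depolarization seen as dye fluorescence rise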
KCNQ1 block – inhibitors of human KCNQ1 channel, primary screen, cell-based, thallium flux, high-throughput | 1.3% of 310,000 active | Potassium voltage-gated channel subfamily KQT member 1 (Homo sapiens), P51787 | CHO-K1 KCNQ1, FluxOR thallium flux fluorescence; stronger effect = higher value | B-score at 10 µM;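 active = compounds whose thallium flux B-score, printed positive for inhibition, exceeds three library SD while starting fluorescence stays within three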;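 note: channel opened by potassium depolarization with thallium stimulus after 20 min compound exposure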
KCNK9 block – KCNK9 potassium channel inhibitors, primary screen, HEK293 cells, thallium flux; Potassium channel subfamily K member 9 (Homo sapiens), Q9NPC2; FluxOR thallium flux fluorescence; stronger effect = lower value; B-score at 10 µM; 1.2% of 310,000 active; AID 488922, 2010;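 active = ratio B-score over 3 SD below the library mean, with starting fluorescence within 5 SD of its mean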;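 note: negative B-score means less thallium flux so channel inhibition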
KCNQ1 pot – potentiators or activators of KCNQ1 channel, primary screen, cell-based, thallium flux, high-throughput | Potassium voltage-gated channel subfamily KQT member 1 (Homo sapiens), P51787 | CHO-K1 KCNQ1, thallium flux FluxOR fluorescence; stronger effect = higher value | B-score at 10 µM | 0.35% of 310,000 active | AID 2648, 2010;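 active = fluorescence ratio B-score, a plate-corrected score, at least three library SD, with initial intensity B-score within 5 SD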
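Assay system: CHO-K1 cells stably expressing KCNQ1; Medium: assay buffer with matched DMSO; Also added: K+/Tl+ depolarizing stimulus; Dosing: single dose; Timing: dye 90 min, compound 20 min, room temperature; Measured by: kinetic FluxOR thallium fluorescence, 10-s 1-Hz baseline, 110-s post-stimulus read; Read-out: peak-minus-minimum fluorescence over initial fluorescence, negative-control normalized, B-scored.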
PHOSPHO1 block – PubChem AID 1565; inhibition, % at 13.3 µM; 1.1% of 290,000 active; recombinant PHOSPHO1, absorbance phosphatase assay; in the data active = inhibition above about 60%
Target sequence (Q8TCT1 whole entry, looked up): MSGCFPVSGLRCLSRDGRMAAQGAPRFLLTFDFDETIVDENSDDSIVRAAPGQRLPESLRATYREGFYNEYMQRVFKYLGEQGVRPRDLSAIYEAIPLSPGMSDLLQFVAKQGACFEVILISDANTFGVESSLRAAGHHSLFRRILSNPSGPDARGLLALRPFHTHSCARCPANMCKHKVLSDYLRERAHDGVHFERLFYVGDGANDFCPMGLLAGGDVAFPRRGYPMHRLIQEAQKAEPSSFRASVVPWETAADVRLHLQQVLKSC
Of the large screens only hits and unclear results are named; the others gave an inactive call. Sampled rows, rich in hits. Any-hit rate of the full collection: about 4%.

COc1cccc(C(=O)/C=C2\Sc3ccccc3N2C)c1	none
CCOC(=O)c1c(N)sc(C(O)(C(F)(F)F)C(F)(F)F)c1-c1ccccc1	KCNK9 block -7.5
COc1ccc(Cl)cc1NC(=O)CN(C)C(=O)c1cc2c(F)cccc2s1	KCNK3 inh -8.8 (no result: hERG protect, KCNQ1 block, KCNK9 block, KCNQ1 pot, PHOSPHO1 block)
CCOC(=O)C1=NN(C(=O)c2ccc(C)cc2)C(O)(c2ccc(Cl)cc2)C1 (stereo unspecified)	hERG protect 76, KCNQ1 pot 79
Cc1ccc(-n2c(C)cc(C3N=C(N)Nc4nc5ccccc5n43)c2C)c(C)c1 (stereo unspecified)	KCNK9 block -7.5
COc1cccc(CN2CC(C(=O)NC3(c4ccccc4)CC3)CCC2=O)c1 (stereo unspecified)	none
COc1ccc(OC)c(COC(=O)c2cccc(S(=O)(=O)N3CCCCC3)c2)c1	KCNK3 inh -8.8 (no result: hERG protect, KCNQ1 block, KCNK9 block, KCNQ1 pot, PHOSPHO1 block)
CCOC(=O)c1cc(CC)sc1NC(=O)CN1CCN(C(=O)c2ccco2)CC1	KCNQ1 pot 23
CC(=O)NC(NC(=S)Nc1ccc(N=Nc2ccccc2)cc1)C(Cl)(Cl)Cl (stereo unspecified)	none
COc1ccc2cc(C(=O)C3CCCN(Cc4cnc(N5CCOCC5)s4)C3)ccc2c1 (stereo unspecified)	PHOSPHO1 block 60
COC(=O)CSc1nc2c(c(-c3ccco3)c1C#N)CCCC2	none
COc1ccc(N2CSC3=C(C#N)C(c4ccc(OC)c(OC)c4)CC(=O)N3C2)c(OC)c1 (stereo unspecified)	none
Cc1nn(-c2ccccc2)c2nc(C(Cl)(Cl)Cl)[nH]c(=O)c12	KCNQ1 pot 12
O=C(c1ccc2c(c1)OCO2)C1CCCN(Cc2cn[nH]c2-c2cccc(F)c2)C1 (stereo unspecified)	none
CCCCSc1nnc(-c2ccccc2N)c(=O)[nH]1	PHOSPHO1 block 90
CCCc1cc(-c2nc(N)ncc2-c2ccc3c(c2)OCCCO3)c(O)cc1OC	KCNQ1 block 7
COc1ccc(N2CSC3=C(C#N)C(c4cc(OC)c(OC)cc4OC)CC(=O)N3C2)c(OC)c1 (stereo unspecified)	PHOSPHO1 block 93
CCc1nnc(SCC(=O)Nc2ccc(N3CCOCC3)cc2)o1	none
Cc1ccc(S(=O)(=O)C(C#N)c2nc3ccccc3nc2N2CCCC2)cc1 (stereo unspecified)	none
CCOc1ccc(OCCOCCOc2c(Cl)cccc2Cl)cc1	none (no result: PHOSPHO1 block)
COc1cc2c(cc1OC)C(c1cc3cccc(C)c3[nH]c1=O)N(C(=O)c1ccco1)CC2 (stereo unspecified)	none
CCOC(=O)CSc1c(-c2ccc(Cl)cc2)[nH]c2ccccc12	none
Cc1cccc2sc(NC(=O)CN(C)S(=O)(=O)c3ccc(Br)s3)nc12	KCNK3 inh -9.9
COc1ccccc1N1CCN(C(=O)c2sc3ncnc(N4CCN(c5ccccn5)CC4)c3c2C)CC1	none
CCOC(=O)c1sc(NC(=O)c2cc(-c3ccc(C)cc3)nc3ccccc23)c(C#N)c1C	KCNQ1 block 7
CCOCCCNC(=O)c1ccc(N2CC3CC(C2)c2cccc(=O)n2C3)c(NC(=O)Nc2cccc(OC)c2)c1 (stereo unspecified)	none
CCOC(=O)c1cc(-c2csc(COc3ccccc3)n2)on1	none
CC1(C)Cc2c(cnn2-c2ccccc2)C(NC(=O)c2ccoc2)C1 (stereo unspecified)	none
COc1ccc(C(=O)C2CCCN(C(=O)Cn3nc(C)cc3C)C2)cc1F (stereo unspecified)	none
N#Cc1cccc(-n2nnnc2-c2ccc3c(c2)OCO3)c1	none
O=C(Nc1cc(Oc2ccc(Cl)cc2)cc([N+](=O)[O-])c1)c1ccco1	KCNK9 block -7
COc1cc2c(cc1OC)CN(C(=O)c1ccc(Cl)c(S(=O)(=O)N3CCCC3)c1)CC2	KCNK3 inh -8.7 (no result: hERG protect, KCNQ1 block, KCNK9 block, KCNQ1 pot, PHOSPHO1 block)
CN(C(=O)c1cc2n(n1)C(C(F)(F)F)CC(c1ccco1)N2)c1ccccc1 (stereo unspecified)	KCNK9 block -6.7
Cc1nc(C)c(-c2ccc(SCc3ccccc3C)nn2)s1	KCNK9 block -7.9
CCOC(=O)C1CCN(C(=O)CCc2ccc(S(=O)(=O)NCC(C)C)cc2)CC1	PHOSPHO1 block 60
O=C(OCc1c(F)cccc1Cl)c1cccc(S(=O)(=O)N2CCOCC2)c1	none (no result: hERG protect, KCNQ1 block, KCNK9 block, KCNQ1 pot, PHOSPHO1 block)
COc1ccc(Nc2nnc(SCC(=O)c3cc(C)n(CC4CCCO4)c3C)s2)cc1 (stereo unspecified)	PHOSPHO1 block 97.9 (no result: hERG protect, KCNQ1 block, KCNK9 block, KCNQ1 pot)
CCOc1ccc(OCC)c(NC(=O)CCCN2C(=O)c3cccnc3C2=O)c1	hERG protect 7.5
CCCCCCCSc1nnc(-c2ccccc2N)c(=O)[nH]1	none
C#CCn1c(=NC(=O)CSC(C)=O)sc2cc(F)ccc21	KCNK9 block -7.81
Cc1oc(-c2ccccc2Cl)nc1CN1CCCC1c1ccc(F)cc1 (stereo unspecified)	none
CC1CN(c2oc(-c3ccco3)nc2S(=O)(=O)c2ccccc2)CC(C)O1 (stereo unspecified)	PHOSPHO1 block 76
COc1ccccc1C(=O)C1CCCN(C(=O)CCc2ccccn2)C1 (stereo unspecified)	none
O=C(CSc1nc2ccccc2n1Cc1ccc(Cl)cc1)N/N=C/c1ccc(C(=O)O)cc1	KCNK9 block -6.8
COc1ccc(NC2CCCN(C(=O)c3ccc(CSC)o3)C2)cc1OC (stereo unspecified)	none
CC1=C(C)C(=O)C(CCCCC#CCCCC#CCO)=C(C)C1=O	KCNK3 inh -14.4
Cc1ccc(S(=O)(=O)/N=C2/C=C(Sc3ncn[nH]3)C(=O)c3ccccc32)c(C)c1	PHOSPHO1 block 76 (no result: KCNK3 inh, hERG protect, KCNQ1 block, KCNK9 block, KCNQ1 pot)
Fc1ccc(-c2nnc(N3CCOCC3)c3ccccc23)cc1F	none
CCN(CC)C(=O)CSc1nnc(-c2cc3ccccc3cc2O)n1CC	PHOSPHO1 block 62
Cc1ccn(Cc2n[nH]c(=S)n2Cc2ccccc2)n1	PHOSPHO1 block 78
Cc1ccc(N(CC(=O)NCc2ccc(F)cc2)C(=O)c2csnn2)c(C)c1	none
O=c1[nH]c(C(Cl)(Cl)Cl)nc2ccc3ccccc3c12	hERG protect 5.1, KCNQ1 pot 25
CCOC(=O)Cc1csc(CC(N)=O)n1	none
CCSc1nc(C2CC2)cc(-c2cccs2)c1C#N	KCNK9 block -6.8
Cn1cc(C(=O)Nc2ccc(F)c(Cl)c2)cn1	none
COC(=O)c1ccc(CSc2nnc(SCc3ccc(C(=O)OC)o3)s2)o1	none
COc1ccc(S(=O)(=O)NC2CC2)cc1C(=O)N1CCOCC1	none
CCCCNC(=S)NNC(=O)c1csc2ccccc12	PHOSPHO1 block 62
Cc1cc(C)n(C(=O)CNC(=O)c2ccc3c(c2)OCCO3)n1	none
Cc1c(/C=N/NC(=O)c2ccc(O)cc2)c2ccccn2c1C(=O)c1ccc(F)cc1	none
COc1cnc(-c2ccccn2)nc1Oc1ccccc1Cl	none
C=CCn1c(SCC)nc2sc3c(c2c1=O)CCc1ccccc1-3	none
COc1cccc(CN(C(=O)c2ccco2)C2CCS(=O)(=O)C2)c1 (stereo unspecified)	none

Screening data deposited in PubChem by several laboratories.
